# Reference: ChEMBL document CHEMBL3864121, “Development of ebsulfur analogues as potent antibacterials against methicillin-resistant Staphylococcus aureus” (Bioorg Med Chem, 2016)
# Assays:
# Format in all cases: functional
# Staphylococcus aureus [1] = assay: Antibacterial activity against methicillin-resistant Staphylococcus aureus G6 measured after overnight incubation by broth double-dilution method
# Outline: (§1)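 MIC by broth double-dilution in liquid Mueller-Hinton medium. Values are reported in µg/mL.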
# Staphylococcus aureus [2] = assay: Antibacterial activity against methicillin-resistant Staphylococcus aureus USA300 measured after overnight incubation by broth double-dilution method; outline: as §1
# Enterococcus = assay: Antibacterial activity against Vancomycin-resistant Enterococcus measured after overnight incubation by broth double-dilution method; outline: as §1
# Staphylococcus aureus [3] = assay: Antibacterial activity against methicillin-resistant Staphylococcus aureus C16 measured after overnight incubation by broth double-dilution method; outline: as §1
# Enterococcus faecalis [4] = assay: Antibacterial activity against Enterococcus faecalis ATCC 29212 measured after overnight incubation by broth double-dilution method
# Outline: (§2)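 MIC by broth double-dilution in Mueller-Hinton medium. Re-testing at the time-kill inoculum used 1×10^6 CFU/mL.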
# Staphylococcus aureus [5] = assay: Antibacterial activity against methicillin-resistant Staphylococcus aureus C7 measured after overnight incubation by broth double-dilution method; outline: as §1
# Staphylococcus aureus [6] = assay: Antibacterial activity against methicillin-resistant Staphylococcus aureus 2 measured after overnight incubation by broth double-dilution method; outline: as §1
# Staphylococcus aureus [7] = assay: Antibacterial activity against methicillin-resistant Staphylococcus aureus C1 measured after overnight incubation by broth double-dilution method; outline: as §1
# Staphylococcus aureus [8] = assay: Antibacterial activity against methicillin-resistant Staphylococcus aureus USA100 measured after overnight incubation by broth double-dilution method; outline: as §1
# Staphylococcus aureus [9] = assay: Antibacterial activity against methicillin-resistant Staphylococcus aureus C19 measured after overnight incubation by broth double-dilution method; outline: as §1
# Staphylococcus aureus [10] = assay: Antibacterial activity against methicillin-resistant Staphylococcus aureus G14 measured after overnight incubation by broth double-dilution method; outline: as §1
# Staphylococcus aureus [11] = assay: Antibacterial activity against methicillin-resistant Staphylococcus aureus NRS51 measured after overnight incubation by broth double-dilution method; outline: as §1
# Staphylococcus aureus [12] = assay: Antibacterial activity against methicillin-sensitive Staphylococcus aureus ATCC 6538 measured after overnight incubation by broth double-dilution method; outline: as §1
# Staphylococcus aureus [13] = assay: Antibacterial activity against methicillin-resistant Staphylococcus aureus S14 measured after overnight incubation by broth double-dilution method; outline: as §1
# Staphylococcus aureus [14] = assay: Antibacterial activity against methicillin-resistant Staphylococcus aureus S17 measured after overnight incubation by broth double-dilution method; outline: as §1
# Staphylococcus aureus [15] = assay: Antibacterial activity against methicillin-resistant Staphylococcus aureus ATCC 33591 measured after overnight incubation by broth double-dilution method; outline: as §1
# Staphylococcus aureus [16] = assay: Antibacterial activity against methicillin-resistant Staphylococcus aureus NRS4 measured after overnight incubation by broth double-dilution method; outline: as §1
# Staphylococcus aureus [17] = assay: Antibacterial activity against methicillin-resistant Staphylococcus aureus NRS77 measured after overnight incubation by broth double-dilution method; outline: as §1
# Enterococcus faecium = assay: Antibacterial activity against Enterococcus faecium BM4105-RF measured after overnight incubation by broth double-dilution method; outline: as §1
# Enterococcus faecalis [18] = assay: Antibacterial activity against Enterococcus faecalis ATCC 49533 measured after overnight incubation by broth double-dilution method; outline: as §2
# Staphylococcus aureus [19] = assay: Antibacterial activity against methicillin-resistant Staphylococcus aureus C14 measured after overnight incubation by broth double-dilution method; outline: as §1
# Staphylococcus aureus [20] = assay: Antibacterial activity against methicillin-resistant Staphylococcus aureus S24 measured after overnight incubation by broth double-dilution method; outline: as §1
# Staphylococcus aureus [21] = assay: Antibacterial activity against methicillin-resistant Staphylococcus aureus 1 measured after overnight incubation by broth double-dilution method; outline: as §1
# Staphylococcus aureus [22] = assay: Antibacterial activity against methicillin-resistant Staphylococcus aureus USA600 measured after overnight incubation by broth double-dilution method; outline: as §1
# Staphylococcus aureus [23] = assay: Antibacterial activity against methicillin-resistant Staphylococcus aureus S22 measured after overnight incubation by broth double-dilution method; outline: as §1
# [24] = system: Mycolicibacterium smegmatis; assay: Antibacterial activity against Mycobacterium smegmatis MC2-155 measured after overnight incubation by broth double-dilution method; conditions: str. MC2 155; outline: as §1
# Staphylococcus aureus [25] = assay: Antibacterial activity against methicillin-sensitive Staphylococcus aureus ATCC 29213 measured after overnight incubation by broth double-dilution method; outline: as §1
# Listeria monocytogenes = assay: Antibacterial activity against Listeria monocytogenes ATCC 19115 measured after overnight incubation by broth double-dilution method; outline: as §2
# Staphylococcus aureus [26] = assay: Antibacterial activity against methicillin-resistant Staphylococcus aureus G12 measured after overnight incubation by broth double-dilution method; outline: as §1
# Staphylococcus aureus [27] = assay: Antibacterial activity against methicillin-resistant Staphylococcus aureus C2 measured after overnight incubation by broth double-dilution method; outline: as §1
# [28] = system: Staphylococcus epidermidis; assay: Antibacterial activity against Staphylococcus epidermidis ATCC 35984 measured after overnight incubation by broth double-dilution method; conditions: RP62A; outline: as §2
# Staphylococcus aureus [29] = assay: Antibacterial activity against methicillin-sensitive Staphylococcus aureus ATCC 25923 measured after overnight incubation by broth double-dilution method; outline: as §1
# Staphylococcus aureus [30] = assay: Antibacterial activity against methicillin-resistant Staphylococcus aureus BRS3 measured after overnight incubation by broth double-dilution method; outline: as §1
# Staphylococcus aureus [31] = assay: Antibacterial activity against methicillin-resistant Staphylococcus aureus USA200 measured after overnight incubation by broth double-dilution method; outline: as §1
# Staphylococcus aureus [32] = assay: Antibacterial activity against methicillin-resistant Staphylococcus aureus G1 measured after overnight incubation by broth double-dilution method; outline: as §1
SMILES,MIC (Staphylococcus aureus [1]) [µg/mL],MIC (Staphylococcus aureus [2]) [µg/mL],MIC (Enterococcus) [µg/mL],MIC (Staphylococcus aureus [3]) [µg/mL],MIC (Enterococcus faecalis [4]) [µg/mL],MIC (Staphylococcus aureus [5]) [µg/mL],MIC (Staphylococcus aureus [6]) [µg/mL],MIC (Staphylococcus aureus [7]) [µg/mL],MIC (Staphylococcus aureus [8]) [µg/mL],MIC (Staphylococcus aureus [9]) [µg/mL],MIC (Staphylococcus aureus [10]) [µg/mL],MIC (Staphylococcus aureus [11]) [µg/mL],MIC (Staphylococcus aureus [12]) [µg/mL],MIC (Staphylococcus aureus [13]) [µg/mL],MIC (Staphylococcus aureus [14]) [µg/mL],MIC (Staphylococcus aureus [15]) [µg/mL],MIC (Staphylococcus aureus [16]) [µg/mL],MIC (Staphylococcus aureus [17]) [µg/mL],MIC (Enterococcus faecium) [µg/mL],MIC (Enterococcus faecalis [18]) [µg/mL],other results
O=c1c2ccccc2[s+]([O-])n1C1CCCCCCC1 (stereo not given),> 125,> 125,> 125,> 125,> 125,> 125,> 125,> 125,> 125,> 125,> 125,> 125,> 125,> 125,> 125,> 125,> 125,> 125,> 125,> 125,MIC (Staphylococcus aureus [19]): > 125 µg/mL; MIC (Staphylococcus aureus [20]): 125 µg/mL; MIC (Staphylococcus aureus [21]): > 125 µg/mL; MIC (Staphylococcus aureus [22]): > 125 µg/mL; MIC (Staphylococcus aureus [23]): > 125 µg/mL; MIC [24]: > 125 µg/mL; MIC (Staphylococcus aureus [25]): > 125 µg/mL; MIC (Listeria monocytogenes): > 125 µg/mL; MIC (Staphylococcus aureus [26]): > 125 µg/mL; MIC (Staphylococcus aureus [27]): > 125 µg/mL; MIC [28]: > 125 µg/mL; MIC (Staphylococcus aureus [29]): > 125 µg/mL; MIC (Staphylococcus aureus [30]): > 125 µg/mL; MIC (Staphylococcus aureus [31]): > 125 µg/mL; MIC (Staphylococcus aureus [32]): > 125 µg/mL
CC(C)CCn1c(=O)c2ccccc2[s+]1[O-] (stereo not given),> 125,> 125,> 125,> 125,> 125,> 125,> 125,> 125,> 125,> 125,> 125,> 125,> 125,> 125,> 125,> 125,> 125,> 125,> 125,> 125,MIC (Staphylococcus aureus [19]): > 125 µg/mL; MIC (Staphylococcus aureus [20]): > 125 µg/mL; MIC (Staphylococcus aureus [21]): > 125 µg/mL; MIC (Staphylococcus aureus [22]): > 125 µg/mL; MIC (Staphylococcus aureus [23]): > 125 µg/mL; MIC [24]: > 125 µg/mL; MIC (Staphylococcus aureus [25]): > 125 µg/mL; MIC (Listeria monocytogenes): > 125 µg/mL; MIC (Staphylococcus aureus [26]): > 125 µg/mL; MIC (Staphylococcus aureus [27]): > 125 µg/mL; MIC [28]: > 125 µg/mL; MIC (Staphylococcus aureus [29]): > 125 µg/mL; MIC (Staphylococcus aureus [30]): > 125 µg/mL; MIC (Staphylococcus aureus [31]): > 125 µg/mL; MIC (Staphylococcus aureus [32]): > 125 µg/mL
CC(C)Cn1c(=O)c2ccccc2[s+]1[O-] (stereo not given),> 125,> 125,> 125,> 125,> 125,> 125,> 125,> 125,> 125,> 125,> 125,> 125,> 125,> 125,> 125,> 125,> 125,> 125,> 125,> 125,MIC (Staphylococcus aureus [19]): > 125 µg/mL; MIC (Staphylococcus aureus [20]): > 125 µg/mL; MIC (Staphylococcus aureus [21]): > 125 µg/mL; MIC (Staphylococcus aureus [22]): > 125 µg/mL; MIC (Staphylococcus aureus [23]): > 125 µg/mL; MIC [24]: > 125 µg/mL; MIC (Staphylococcus aureus [25]): > 125 µg/mL; MIC (Listeria monocytogenes): > 125 µg/mL; MIC (Staphylococcus aureus [26]): > 125 µg/mL; MIC (Staphylococcus aureus [27]): > 125 µg/mL; MIC [28]: > 125 µg/mL; MIC (Staphylococcus aureus [29]): > 125 µg/mL; MIC (Staphylococcus aureus [30]): > 125 µg/mL; MIC (Staphylococcus aureus [31]): > 125 µg/mL; MIC (Staphylococcus aureus [32]): > 125 µg/mL
CCCCCCCCCCCCn1sc2ccccc2c1=O,1,7.8,1,3.9,> 125,2,1,3.9,3.9,1,2,3.9,62.5,1,1,2,3.9,2,3.9,> 125,MIC (Staphylococcus aureus [19]): 15.6 µg/mL; MIC (Staphylococcus aureus [20]): 1 µg/mL; MIC (Staphylococcus aureus [21]): 0.25 µg/mL; MIC (Staphylococcus aureus [22]): 7.8 µg/mL; MIC (Staphylococcus aureus [23]): 3.9 µg/mL; MIC [24]: 7.8 µg/mL; MIC (Staphylococcus aureus [25]): 3.9 µg/mL; MIC (Listeria monocytogenes): 15.6 µg/mL; MIC (Staphylococcus aureus [26]): 1 µg/mL; MIC (Staphylococcus aureus [27]): 1 µg/mL; MIC [28]: 0.25 µg/mL; MIC (Staphylococcus aureus [29]): 3.9 µg/mL; MIC (Staphylococcus aureus [30]): 15.6 µg/mL; MIC (Staphylococcus aureus [31]): 7.8 µg/mL; MIC (Staphylococcus aureus [32]): 0.5 µg/mL
